As a reminder, the CC50 is the concentration that lowers cell viability or growth by half. By MIC is commonly meant the least concentration at which growth counts as inhibited. A high value points to weaker potency.

Converted amounts (≈) assume the structure as drawn. Structures can show the parent of a compound that is named as a salt. Some results are limits rather than exact numbers.

The record followed here is ChEMBL document CHEMBL3745663, “Identification of a novel class of quinoline-oxadiazole hybrids as anti-tuberculosis agents” (Bioorg Med Chem Lett, 2016).

Data set [1] in a line: Cytotoxicity against human HepG2 cells after 48 hrs by SRB assay. The data set is classed as cell-based.
Data set [2] has as its system Mycobacterium tuberculosis. The experiment in a line: Antibacterial activity against Mycobacterium tuberculosis H37Rv after 7 days by resazurin microplate assay. In kind it is functional. To be noted: 168 h.
A short description of data set [3]: Selectivity index, ratio of CC50 for human HepG2 cells to MIC for Mycobacterium tuberculosis H37Rv. In kind it is toxicity, cell-based. To be noted: read-out: Selectivity Index. The method, boiled down:
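Index equals HepG2 CC50 (SRB assay, 10 to 80 µg/mL) divided by the REMA MIC against M. tuberculosis H37Rv (50 to 0.1 µg/mL).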

The test system of data set [4] is Mycobacterium tuberculosis. Description: Antibacterial activity against Mycobacterium tuberculosis. In kind it is functional.
A short description of data set [5]: Metabolic stability in rat liver microsomes assessed as compound remaining at 10 uM after 60 mins by HPLC analysis. In kind it is ADME. To be noted: read-out: Stability. The procedure, abridged:
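Compound was incubated with rat liver microsomes and its disappearance followed over 60 minutes. Diazepam was the internal standard. The drug-to-internal-standard ratio was calculated at each time point to gauge how much compound remained.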

`COc1nc2ccccc2cc1/C=C/c1noc(-c2ccccc2)n1` gave a CC50 at 48 h in data set [1] of more than 240 µM. In data set [2], this molecule registered an MIC of 12.3 µM (≈ 4.05 µg/mL). Further, the selectivity ratio in data set [3] is more than 19.5.
In the case of `COc1nc2ccc(Br)cc2cc1[C@@H](c1ccccc1)[C@@](O)(CCN(C)C)c1cccc2ccccc12` [BEDAQUILINE], the MIC in data set [4] amounted to 0.1 µM (≈ 0.0556 µg/mL).
In data set [1], `COc1ccc(-c2nc(/C=C/c3cc4ccccc4nc3OC)no2)cc1` yielded a cytotoxic concentration (CC50) at 48 h of more than 220 µM. The molecule also had an MIC in data set [2] of more than 140 µM. The selectivity ratio in data set [3] is more than 1.57.
In the case of `COc1cccc2c1C(=O)c1c(O)c3c(c(O)c1C2=O)C[C@@](O)(C(=O)CO)C[C@@H]3O[C@H]1C[C@H](N)[C@H](O)[C@H](C)O1` [DOXORUBICIN HYDROCHLORIDE], half-maximal cytotoxicity in data set [1] (CC50 at 48 h) was put at 127 µM.
In turn, `NNC(=O)c1ccncc1` [ISONIAZID] displayed a minimal inhibitory concentration (MIC) in data set [2] of 0.73 µM (≈ 0.1 µg/mL).
With `COc1nc2ccccc2cc1/C=C/c1noc(/C=C/c2ccccc2)n1`, the CC50 at 48 h in data set [1] is more than 225 µM. Further, inhibition of growth in data set [2] (MIC) required 6.33 µM (≈ 2.25 µg/mL). Further, in data set [3], the selectivity ratio was more than 35.5.
For `COc1nc2ccccc2cc1/C=C/c1noc(-c2cccnc2)n1` the same measures were more than 240 µM, more than 150 µM and more than 1.6.
In data set [1], `COCc1nc(/C=C/c2cc3ccccc3nc2OC)no1` gave a CC50 at 48 h of more than 270 µM. Further, the remaining at 1 h, 10 µM in data set [5] worked out at 99%. The same molecule yielded an MIC in data set [2] of 0.44 µM (≈ 0.131 µg/mL). Further, in data set [3], the selectivity ratio was more than 610.
Turning to `COc1nc2ccccc2cc1/C=C/c1noc(-c2cccc(Cl)c2)n1`, the CC50 at 48 h in data set [1] was more than 220 µM. In data set [2], the MIC is more than 110 µM. The selectivity ratio in data set [3] is more than 2.
For `COc1nc2ccccc2cc1/C=C/c1noc(Cc2ccccc2)n1` the same measures were more than 230 µM, 0.44 µM (≈ 0.151 µg/mL) and more than 520.
On the same counts, the results for `COc1nc2ccccc2cc1/C=C/c1noc(-c2ccccc2C)n1` are more than 230 µM, 72.8 µM (≈ 25 µg/mL) and more than 3.16.
For `COc1nc2ccccc2cc1/C=C/c1noc(C)n1` the same measures were more than 300 µM, 1.05 µM (≈ 0.281 µg/mL) and more than 285.
In data set [1], `COc1nc2ccccc2cc1/C=C/c1noc(-c2ccc(C)cc2)n1` returned a CC50 at 48 h of more than 230 µM. Also, in data set [2], the MIC worked out at 40 µM (≈ 13.7 µg/mL). For the same molecule, in data set [3], the selectivity ratio is more than 5.75.
On the same counts, the results for `COc1nc2ccccc2cc1/C=C/c1noc(-c2ccc(Br)cc2)n1` are more than 195 µM, 9.19 µM (≈ 3.75 µg/mL) and more than 21.2.
On the same counts, the results for `COc1cccc(-c2nc(/C=C/c3cc4ccccc4nc3OC)no2)c1` are more than 220 µM, 105 µM (≈ 37.7 µg/mL) and more than 2.1.
For `COc1ccc(Cc2nc(/C=C/c3cc4ccccc4nc3OC)no2)cc1` the same measures were more than 215 µM, 0.4 µM (≈ 0.149 µg/mL) and more than 535.
For `COc1nc2ccccc2cc1/C=C/c1noc(COc2ccccc2)n1`, the CC50 at 48 h in data set [1] was more than 220 µM. In addition, the MIC in data set [2] was 0.67 µM (≈ 0.241 µg/mL). Also, the selectivity ratio in data set [3] is more than 330.
In turn, `COc1ccccc1-c1nc(/C=C/c2cc3ccccc3nc2OC)no1` came in with a CC50 at 48 h in data set [1] of more than 220 µM. Besides, the MIC in data set [2] was 6.96 µM (≈ 2.5 µg/mL). The selectivity ratio in data set [3] was more than 31.6.
With `COc1nc2ccccc2cc1/C=C/c1noc(-c2ccco2)n1`, in data set [1], the CC50 at 48 h is more than 250 µM. Moreover, 27.4 µM (≈ 8.75 µg/mL) was the least that counted as inhibitory in data set [2] (MIC). The selectivity ratio in data set [3] is more than 9.12.
On the same counts, the results for `COc1nc2ccccc2cc1/C=C/c1noc(-c2cccc(C)c2)n1` are more than 230 µM, 110 µM (≈ 37.8 µg/mL) and more than 2.09.
Consider `COc1nc2ccccc2cc1/C=C/c1noc(-c2ccc(F)cc2)n1`, for which the CC50 at 48 h in data set [1] was more than 230 µM. The molecule further yielded an MIC in data set [2] of 5.61 µM (≈ 1.95 µg/mL). Further, the selectivity ratio in data set [3] is more than 41.
On the same counts, the results for `COc1nc2ccccc2cc1/C=C/c1noc(-c2ccccc2Br)n1` are more than 195 µM, 16.8 µM (≈ 6.86 µg/mL) and more than 11.6.
